ChEMBL document CHEMBL1138841, “An orally bioavailable, functionally selective inverse agonist at the benzodiazepine site of GABAA alpha5 receptors with cognition enhancing properties” (J Med Chem, 2004)

Columns and labels:
[1] = biological target: GABA-A receptor; alpha-1/beta-3/gamma-2 (Homo sapiens) (UniProt P14867+P18507+P28472); test: In vitro percent efficacy against human gamma-aminobutyric-acid A receptor alpha-1-beta-3-gamma-2 expressed in L(tk-) cells; assay type: cell-based
Procedure, shortened: (§1)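 Whole-cell patch clamp on mouse fibroblast L(tk-) cells stably expressing human αxβ3γ2 receptors. Efficacy is the maximum % modulation of current evoked by a submaximal (EC20) GABA concentration. Mean ± SEM from at least five individually fitted concentration–response curves per subtype.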

[2] = biological target: GABA-A receptor; alpha-2/beta-3/gamma-2 (Homo sapiens) (UniProt P18507+P28472+P47869); test: In vitro percent efficacy against human gamma-aminobutyric-acid A receptor alpha-2-beta-3-gamma-2 expressed in L(tk-) cells; assay type: cell-based; procedure, shortened: as §1
[3] = biological target: GABA-A receptor; alpha-3/beta-3/gamma-2 (Homo sapiens) (UniProt P18507+P28472+P34903); test: In vitro percent efficacy against human gamma-aminobutyric-acid A receptor alpha-3-beta-3-gamma-2 expressed in L(tk-) cells; assay type: cell-based; procedure, shortened: as §1
[4] = Oral bioavailability in dog; assay type: ADME, organism-based, Canis lupus familiaris; settings: in vivo
[5] = biological target: T1, GABA-A receptor; alpha-3/beta-3/gamma-2 (Homo sapiens, UniProt P18507+P28472+P34903); test: Displacement of [3H]-Ro- 15-1788 from human gamma-aminobutyric-acid GABA-A receptor alpha-3-beta-3-gamma-2 expressed in L(tk-) cells; assay type: cell-based
T1 sequence (P18507 whole entry): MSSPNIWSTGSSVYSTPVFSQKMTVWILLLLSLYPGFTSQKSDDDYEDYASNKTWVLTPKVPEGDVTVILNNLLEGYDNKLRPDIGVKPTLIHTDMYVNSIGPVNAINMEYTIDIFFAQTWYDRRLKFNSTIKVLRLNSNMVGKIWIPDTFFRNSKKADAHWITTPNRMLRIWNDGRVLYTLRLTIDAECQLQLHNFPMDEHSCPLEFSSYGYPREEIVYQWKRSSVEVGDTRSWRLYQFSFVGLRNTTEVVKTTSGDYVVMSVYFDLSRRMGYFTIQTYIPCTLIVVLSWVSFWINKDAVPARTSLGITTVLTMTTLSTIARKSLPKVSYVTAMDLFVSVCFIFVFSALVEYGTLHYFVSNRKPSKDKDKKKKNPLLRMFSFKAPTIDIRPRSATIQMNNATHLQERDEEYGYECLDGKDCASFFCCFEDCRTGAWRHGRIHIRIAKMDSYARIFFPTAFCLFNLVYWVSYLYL
T1 sequence (P28472 whole entry): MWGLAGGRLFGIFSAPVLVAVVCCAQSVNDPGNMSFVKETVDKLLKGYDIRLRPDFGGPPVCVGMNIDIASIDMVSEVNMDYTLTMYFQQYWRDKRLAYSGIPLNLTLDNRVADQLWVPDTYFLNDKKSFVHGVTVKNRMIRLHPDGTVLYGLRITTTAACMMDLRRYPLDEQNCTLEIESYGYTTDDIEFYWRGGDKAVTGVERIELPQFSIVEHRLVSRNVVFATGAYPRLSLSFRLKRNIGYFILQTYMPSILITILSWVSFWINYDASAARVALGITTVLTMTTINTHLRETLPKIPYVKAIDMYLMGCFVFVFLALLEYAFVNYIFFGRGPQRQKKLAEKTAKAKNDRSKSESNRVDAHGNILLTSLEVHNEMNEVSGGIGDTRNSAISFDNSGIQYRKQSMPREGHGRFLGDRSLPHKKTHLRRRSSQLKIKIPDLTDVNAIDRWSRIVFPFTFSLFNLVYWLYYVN
T1 sequence (P34903 whole entry): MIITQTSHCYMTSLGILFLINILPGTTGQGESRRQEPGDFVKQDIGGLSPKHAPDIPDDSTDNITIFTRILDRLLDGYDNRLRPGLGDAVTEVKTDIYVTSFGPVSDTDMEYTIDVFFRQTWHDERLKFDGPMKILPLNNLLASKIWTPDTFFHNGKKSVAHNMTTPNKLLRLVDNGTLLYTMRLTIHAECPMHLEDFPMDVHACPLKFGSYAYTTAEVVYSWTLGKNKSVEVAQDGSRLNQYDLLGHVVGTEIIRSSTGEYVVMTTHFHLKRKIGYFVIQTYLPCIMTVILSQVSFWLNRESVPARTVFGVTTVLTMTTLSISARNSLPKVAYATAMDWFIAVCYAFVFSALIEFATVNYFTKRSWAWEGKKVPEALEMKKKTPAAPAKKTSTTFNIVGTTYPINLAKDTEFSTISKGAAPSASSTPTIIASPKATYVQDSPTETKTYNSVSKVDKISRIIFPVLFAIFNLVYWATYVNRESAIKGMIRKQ

[6] = biological target: GABA A receptor alpha-4/beta-3/gamma-2 (Homo sapiens, UniProt P18507+P28472+P48169); test: Binding affinity towards gamma-aminobutyric-acid GABA-A receptor alpha-4-beta-3-gamma-2; assay type: protein-complex assay
Sequence of GABA A receptor alpha-4/beta-3/gamma-2 (P48169 whole entry, one chain of several): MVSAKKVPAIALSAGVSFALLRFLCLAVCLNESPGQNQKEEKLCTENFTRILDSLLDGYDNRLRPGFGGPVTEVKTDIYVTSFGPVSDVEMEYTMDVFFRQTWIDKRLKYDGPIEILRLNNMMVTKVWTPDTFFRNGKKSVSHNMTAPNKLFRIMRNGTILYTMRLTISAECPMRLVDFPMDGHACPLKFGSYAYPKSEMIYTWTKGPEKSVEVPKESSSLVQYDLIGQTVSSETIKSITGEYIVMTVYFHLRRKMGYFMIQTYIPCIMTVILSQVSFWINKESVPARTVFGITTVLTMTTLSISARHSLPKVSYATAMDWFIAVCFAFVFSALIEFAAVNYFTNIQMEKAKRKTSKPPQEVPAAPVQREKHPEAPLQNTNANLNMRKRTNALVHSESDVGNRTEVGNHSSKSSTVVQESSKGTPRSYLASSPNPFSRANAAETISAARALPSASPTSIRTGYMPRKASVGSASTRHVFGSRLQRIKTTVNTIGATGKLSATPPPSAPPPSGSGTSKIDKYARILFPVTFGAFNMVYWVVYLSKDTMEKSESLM

[7] = biological target: GABA-A receptor; alpha-6/beta-3/gamma-2 (Homo sapiens, UniProt P18507+P28472+Q16445); test: Binding affinity towards gamma-aminobutyric-acid GABA-A receptor alpha-6-beta-3-gamma-2; assay type: protein-complex assay
Sequence of GABA-A receptor; alpha-6/beta-3/gamma-2 (Q16445 whole entry, one chain of several): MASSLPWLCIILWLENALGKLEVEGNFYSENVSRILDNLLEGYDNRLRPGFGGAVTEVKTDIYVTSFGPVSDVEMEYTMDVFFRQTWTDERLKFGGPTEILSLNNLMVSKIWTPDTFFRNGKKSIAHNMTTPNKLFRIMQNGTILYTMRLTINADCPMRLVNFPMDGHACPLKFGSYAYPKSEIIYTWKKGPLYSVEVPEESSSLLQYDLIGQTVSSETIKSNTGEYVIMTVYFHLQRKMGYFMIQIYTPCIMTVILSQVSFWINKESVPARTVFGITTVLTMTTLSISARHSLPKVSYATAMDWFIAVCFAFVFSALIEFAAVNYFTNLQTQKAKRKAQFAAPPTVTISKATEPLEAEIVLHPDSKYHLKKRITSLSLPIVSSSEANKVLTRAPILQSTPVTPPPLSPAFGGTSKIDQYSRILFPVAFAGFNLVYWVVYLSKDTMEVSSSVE

[8] = biological target: T2, GABA-A receptor; alpha-1/beta-3/gamma-2 (Homo sapiens, UniProt P14867+P18507+P28472); test: Displacement of [3H]-Ro- 15-1788 from human gamma-aminobutyric-acid GABA-A receptor alpha-1-beta-3-gamma-2 expressed in L(tk-) cells; assay type: cell-based
T2 sequence (P14867 whole entry): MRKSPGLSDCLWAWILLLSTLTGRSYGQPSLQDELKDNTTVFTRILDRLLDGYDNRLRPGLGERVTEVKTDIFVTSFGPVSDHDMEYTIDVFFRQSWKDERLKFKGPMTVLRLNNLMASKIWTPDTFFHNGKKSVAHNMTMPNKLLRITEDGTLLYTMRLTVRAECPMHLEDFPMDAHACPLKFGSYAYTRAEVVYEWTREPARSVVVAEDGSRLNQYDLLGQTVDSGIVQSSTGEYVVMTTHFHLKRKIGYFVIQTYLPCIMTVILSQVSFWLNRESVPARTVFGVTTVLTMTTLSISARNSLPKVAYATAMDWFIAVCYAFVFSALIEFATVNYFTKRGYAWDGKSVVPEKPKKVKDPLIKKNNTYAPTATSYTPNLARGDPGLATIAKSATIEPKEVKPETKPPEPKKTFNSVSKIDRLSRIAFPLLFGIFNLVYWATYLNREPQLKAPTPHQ
T2 sequence (P18507 whole entry): T1 sequence (P18507 whole entry)
T2 sequence (P28472 whole entry): T1 sequence (P28472 whole entry)

[9] = biological target: T3, GABA-A receptor; alpha-5/beta-3/gamma-2 (Homo sapiens, UniProt P18507+P28472+P31644); test: Displacement of [3H]-Ro- 15-1788 from human gamma-aminobutyric-acid GABA-A receptor alpha-5-beta-3-gamma-2 expressed in L(tk-) cells; assay type: cell-based
T3 sequence (P18507 whole entry): T1 sequence (P18507 whole entry)
T3 sequence (P28472 whole entry): T1 sequence (P28472 whole entry)
T3 sequence (P31644 whole entry): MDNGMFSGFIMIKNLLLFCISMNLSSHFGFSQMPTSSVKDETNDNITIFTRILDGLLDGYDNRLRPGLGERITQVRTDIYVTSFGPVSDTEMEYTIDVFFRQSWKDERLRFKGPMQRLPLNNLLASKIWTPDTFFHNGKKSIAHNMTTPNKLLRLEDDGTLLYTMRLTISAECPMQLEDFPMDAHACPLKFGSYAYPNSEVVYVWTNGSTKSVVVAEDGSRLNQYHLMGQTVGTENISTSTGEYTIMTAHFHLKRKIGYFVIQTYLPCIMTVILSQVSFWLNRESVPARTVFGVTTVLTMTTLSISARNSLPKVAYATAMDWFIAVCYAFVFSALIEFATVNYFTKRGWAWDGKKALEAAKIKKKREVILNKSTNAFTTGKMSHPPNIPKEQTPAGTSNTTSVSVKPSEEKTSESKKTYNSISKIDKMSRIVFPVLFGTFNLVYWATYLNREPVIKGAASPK

[10] = biological target: GABA-A receptor; anion channel (Rattus norvegicus) (UniProt O09028+P15431+P18506+P18508+P19969+P20236+P23574+P23576+P28471+P28473+P30191+P62813+P63079+P63138+Q91ZM7+Q9ES14); test: Concentration required to occupy 50% of gamma-aminobutyric-acid GABA-A receptor alpha subtype at 0.75 hr after dose; assay type: protein-complex assay
Procedure, shortened: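 Rats dosed orally in 0.5% Methocel vehicle; occupancy of the benzodiazepine binding site measured 0.75 h postdose by in vivo [3H]Ro 15-1788 binding. Dose giving 50% occupancy read from the dose–occupancy relationship.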

[11] = biological target: T4, GABA-A receptor; alpha-2/beta-3/gamma-2 (Homo sapiens, UniProt P18507+P28472+P47869); test: Displacement of [3H]-Ro- 15-1788 from human gamma-aminobutyric-acid GABA-A receptor alpha-2-beta-3-gamma-2 expressed in L(tk-) cells; assay type: cell-based
T4 sequence (P18507 whole entry): T1 sequence (P18507 whole entry)
T4 sequence (P28472 whole entry): T1 sequence (P28472 whole entry)
T4 sequence (P47869 whole entry): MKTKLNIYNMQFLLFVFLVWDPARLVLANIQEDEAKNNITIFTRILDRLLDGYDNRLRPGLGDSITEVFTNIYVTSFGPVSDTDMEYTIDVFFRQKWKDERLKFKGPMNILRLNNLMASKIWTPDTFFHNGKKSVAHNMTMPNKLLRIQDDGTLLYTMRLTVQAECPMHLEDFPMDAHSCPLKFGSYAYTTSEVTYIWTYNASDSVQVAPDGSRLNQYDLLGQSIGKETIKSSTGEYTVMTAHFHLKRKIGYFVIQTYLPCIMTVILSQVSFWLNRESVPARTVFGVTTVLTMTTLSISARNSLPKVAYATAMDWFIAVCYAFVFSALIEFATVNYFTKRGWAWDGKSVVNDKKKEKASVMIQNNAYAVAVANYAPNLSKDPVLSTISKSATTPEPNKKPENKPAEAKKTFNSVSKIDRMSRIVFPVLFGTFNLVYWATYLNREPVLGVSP

[12] = biological target: GABA-A receptor; alpha-5/beta-3/gamma-2 (Homo sapiens) (UniProt P18507+P28472+P31644); test: In vitro percent efficacy against human gamma-aminobutyric-acid A receptor alpha-5-beta-3-gamma-2 expressed in L(tk-) cells; assay type: cell-based; procedure, shortened: as §1
[13] = Oral bioavailability in rat; assay type: ADME, organism-based; settings: in vivo

Compound | Efficacy [1] [%] | Efficacy [2] [%] | Efficacy [3] [%] | bioavailability [4] [%] | Ki [5] [nM] | Ki [6] [nM] | Ki [7] [nM] | Ki [8] [nM] | Ki [9] [nM] | Occupancy [10] [mg/kg] | Ki [11] [nM] | Efficacy [12] [%] | bioavailability [13] [%]
CNC1=Nc2ccc(Cl)cc2C(c2ccccc2)=[N+]([O-])C1 | 100 | 111 | 113 | – | – | – | – | – | – | – | – | – | –
Cc1cc(-c2nncc3c(C(C)(C)C)c(OCc4ncnn4C)nn23)no1 | -16 | 6 | -9 | 8 | 0.77 | 395 | > 4000 | 0.83 | 1.4 | 0.35 | 0.85 | -55 | 52
Cc1cc(-c2nnc3c4ccccc4c(OCc4cn(C)nn4)nn23)no1 | -15 | 16 | -7 | – | – | – | – | – | – | – | – | -40 | –
CCc1c(C(=O)OC)ncc2[nH]c3cc(OC)c(OC)cc3c12 | -71 | -53 | -62 | – | – | – | – | – | – | – | – | -57 | –
